Data on 2 molecules can be found in paper PMC5689159 (Biochemistry and Biophysics Reports, 2016).

In test [1] the target is litchi lectin. The experiment in a line: tryptophan fluorescence quenching. The settings on record: free lectin; 150 mM NaCl, 10 mM CaCl2, pH 7.5, 298 K; n = 0.9. Format: binding, Litchi chinensis. The procedure, abridged: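 Steady-state fluorescence emission spectra of dilute lectin solutions (10−4−10−6 M) recorded at 298 K in 1 cm path-length quartz cells on a fluorescence spectrophotometer. UV–vis absorption spectra were taken under the same conditions.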

Test [2] concerns the target litchi lectin (Litchi chinensis seed lectin) (Litchi chinensis). The experiment in a line: native gel or EMSA.

`OC[C@H]1O[C@H](O[C@H]2[C@H](O)[C@@H](O)C(O)O[C@@H]2CO)[C@H](O)[C@@H](O)[C@@H]1O` (some centres unmarked) [maltose]: in test [1], the “Ka/ (10^4) (M^-1)” value is given as 4.9 (±0.2)×10^4.

Consider “litchi lectin (Litchi chinensis seed lectin) (natural protein)”, for which the stoichiometry N in test [2] was 2.

As a reminder, the stoichiometry N is the number of molecules, sites or subunits per partner or assembly.
